From ChEMBL document CHEMBL4002611, “Discovery of medium ring thiophosphorus based heterocycles as antiproliferative agents” (Bioorg Med Chem Lett, 2017)

Tests used:
[1] = Drug metabolism in human MCF7 cells assessed as H2S release from compound at 400 uM incubated for 5 hrs by confocal microscopic assay; assay type: ADME, cell-based; conditions: mcf7, 5 h
Outline: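 MCF-7 cells loaded with an H₂S-sensitive fluorescent probe for 2 h at 37 °C, washed, then exposed to H₂S donors for 5 h before confocal imaging. Controls were untreated cells, probe alone, and NaHS.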

MCF7 [2] = assay: Antiproliferative activity against human MCF7 cells after 72 hrs in presence of 100 uM Na2S by MTT assay; assay type: functional, cell-based; conditions: MCF7, 72 h
Outline: (§1)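 Na₂S, which forms H₂S immediately in water, was added together with the test compound to MCF7 cells as a single administration. Proliferation was read by MTT assay.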

SK-OV-3 = assay: Antiproliferative activity against human SKOV3 cells after 4 days by crystal violet staining based spectrophotometric method; assay type: functional, cell-based; conditions: SK-OV-3, 96 h
WI-38 = assay: Antiproliferative activity against human WI38 cells after 4 days by crystal violet staining based spectrophotometric method; assay type: ADME, cell-based; conditions: WI-38, 96 h
MCF7 [3] = assay: Antiproliferative activity against human MCF7 cells after 4 days by crystal violet staining based spectrophotometric method; assay type: functional, cell-based; conditions: MCF7, 96 h
MCF7 [4] = assay: Antiproliferative activity against human MCF7 cells after 72 hrs in presence of 10 uM Na2S by MTT assay; assay type: functional, cell-based; conditions: MCF7, 72 h; outline: as §1
MCF7 [5] = assay: Antiproliferative activity against human MCF7 cells after 72 hrs in presence of 1 uM Na2S by MTT assay; assay type: functional, cell-based; conditions: MCF7, 72 h; outline: as §1
[6] = Therapeutic index, ratio of IC50 for human WI38 cells to IC50 for human MCF7 cells
[7] = Drug metabolism in pH 7.4 PBS buffer assessed as H2S release from compound at 5 mM incubated for 4 days by DNS-Az probe based fluorescence assay; assay type: physicochemical; conditions: pH 7.4, 96 h, 5000 µM
Outline: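 H₂S release in solution was measured with an H₂S-specific dansyl azide fluorescent probe after incubation at 37 °C for 4 days, against a blank sample.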

[8] = Permeability of the compound by PAMPA; assay type: physicochemical; conditions: read-out: permeability

Row | Structure (SMILES) | IC50 (SK-OV-3) [µM] | IC50 (WI-38) [µM] | IC50 (MCF7 [3]) [µM] | further results
1 | COc1ccc(P2(=S)Oc3ccccc3-c3ccccc3O2)cc1 | 0.76 | 1.38 | 0.76 to 0.82 | Drug metabolism [1]: Metabolite_Detected; IC50 (MCF7 [2]): 1.44 µM; IC50 (MCF7 [4]): 1.01 µM; IC50 (MCF7 [5]): 1.17 µM; Ratio IC50 [6]: 2; H2S released [7]: 2 µM
2 | S=P1(c2ccccc2)Nc2ccccc2O1 (stereo not given) | – | > 50 | – | Drug metabolism [1]: Metabolite_Detected
3 | COc1ccc(P2(=S)Nc3ccc(Cl)cc3N2)cc1 (stereo not given) | > 400 | – | > 400 | –
4 | S=P1(c2ccc(Oc3ccccc3)cc2)Nc2ccccc2O1 (stereo not given) | 45.8 | 125 | 73.9 | –
5 | COc1ccc(P2(=O)Oc3ccccc3-c3ccccc3O2)cc1 | 5.94 | 18.6 | 11 to 69 | IC50 (MCF7 [2]): 50.6 µM; IC50 (MCF7 [4]): 52.9 µM; IC50 (MCF7 [5]): 59 µM
6 | COc1ccc(P2(=S)Nc3ccccc3CO2)cc1 (stereo not given) | 91.4 | 392 | 200 | –
7 | Cc1ccc(S(=O)(=O)N2c3ccccc3OP2(=S)c2ccccc2)cc1 (stereo not given) | 230 | 353 | 181 | –
8 | S=P1(c2ccccc2)NCc2ccccc2N1 (stereo not given) | > 400 | 173 | > 400 | –
9 | COc1ccc2c(c1)NP(=S)(c1ccc(Oc3ccccc3)cc1)O2 (stereo not given) | 27.9 | – | 32.1 | –
10 | S=P1(c2ccccc2)OCc2cccc3cccc(c23)CO1 | 51.1 | 76.2 | 71.1 | –
11 | COc1ccc(P2(=S)OC[C@@H]3OC(C)(C)O[C@H]3CO2)cc1 | 374 | > 400 | > 400 | H2S released [7]: Not Active
12 | S=P1(c2ccc(Oc3ccccc3)cc2)N[C@@H](c2ccccc2)[C@H](c2ccccc2)N1 | 49 | – | > 400 | –
13 | S=P(S)(NCc1ccccc1)c1ccc(Oc2ccccc2)cc1 (stereo not given) | 47 | 104 | – | Papp [8]: 1.9 ×10⁻⁶ cm/s; Drug metabolism [1]: Metabolite_Detected
14 | COc1ccc(P2(=S)Oc3ccc(Br)cc3-c3cc(Br)ccc3O2)cc1 | > 400 | – | > 400 | H2S released [7]: Not Active
15 | COc1ccc(P2(=S)Oc3ccccc3O2)cc1 | 193 | 250 | 281 | –
16 | S=P1(c2ccccc2)Oc2ccc(Br)cc2-c2cc(Br)ccc2O1 | > 400 | – | > 400 | –
17 | COc1cccc2c1OP(=S)(c1ccccc1)O2 (stereo not given) | 29.7 | 40.3 | 40.7 | –
18 | S=P1(c2ccccc2)Oc2ccccc2-c2ccccc2O1 | 103 | 400 | 140 | Ratio IC50 [6]: 3; H2S released [7]: Not Active
19 | COc1ccc2c(c1)NP(=S)(c1ccccc1)O2 (stereo not given) | 24.1 | – | 26.2 | –
20 | O=S(=O)(c1ccc(Cl)cc1)N1c2ccccc2OP1(=S)c1ccccc1 (stereo not given) | 110 | – | 107 | –
21 | S=P1(c2ccccc2)OCC2C3CCC(O3)C2CO1 (stereo not given) | > 400 | > 400 | > 400 | –
22 | S=P1(c2ccc(Oc3ccccc3)cc2)Nc2ccccc2CO1 (stereo not given) | 48.4 | 108 | 29.4 | –
23 | S=P1(c2ccccc2)OCc2ccccc2CO1 | 51.2 | 134 | > 400 | –
24 | S=P1(c2ccccc2)N[C@@H](c2ccccc2)[C@H](c2ccccc2)N1 | 164 | 145 | 165 | –
25 | S=P1(c2ccccc2)Oc2ccc(-c3ccccc3)cc2-c2cc(-c3ccccc3)ccc2O1 | > 400 | – | > 400 | –
